This excerpt belongs to a sample that is enriched for hits.
XBP1 UPR activ – activators of adaptive XBP1 UPR arm, primary screen, cell-based, CHO-XBP1 luciferase reporter, luminescence, uHTS. IRE1-XBP1 UPR activation; percent of tunicamycin response, DMSO as zero. activation, % at 20 µM. actives 0.33% (n = 330,000). AID 463104, 2010;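 active = versus positive control, 20 µM dose yields 30% or more activation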;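 note: 100% = tunicamycin at 10 µg/mL and 0% = DMSO only wells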
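Signal: luciferase luminescence; Assay system: CHO-XBP1 luciferase reporter cells; Amount: one thousand reporter cells per well; Dosing: 20 µM single concentration, DMSO 1%; Benchmarks: high control tunicamycin 10 µg/mL final, low control DMSO vehicle only; Schedule: 6 h compound exposure at 37 °C, 5% CO2; Evaluation: percent activation relative to tunicamycin reference.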
Cardio protect – cardioprotection against H2O2-induced cell death, primary screen, uHTS, H9c2 cells, ATPLite luminescence | protection from H2O2 cell death, % at 20 µM | actives 0.63% (n = 360,000) | H9c2 cardiomyocytes, H2O2 injury protection, 2 h;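 active = compounds giving at least 50% protection of heart cells from peroxide-induced death in the single-dose screen, raw or plate-pattern-corrected value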;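 note: 0% = DMSO wells with peroxide and 100% = DMSO wells without peroxide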
hiPSC survival – enhancers of single-cell hiPSC survival, primary screen, ATPlite luminescence; 100% = ROCK inhibitor wells, 0% = DMSO; survival enhancement, % at 20 µM; actives 0.044% (n = 360,000); AID 602274, 2012; in the data active = survival enhancement above about 18%;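 note: cells exposed to compounds for 16 hours before the ATP read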
CHOP inh – inhibitors of CHOP promoter induction, primary screen, cell-based, unfolded protein response, luciferase reporter. actives 3.8% (n = 220,000). CHO-K1 CHOP-promoter luciferase, tunicamycin-induced, 15-18 h. inhibition, % at 10 µM. AID 2732, 2010;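 active = compounds that reduced the stress-induced luciferase reporter signal by more than about 70% of percent inhibition, limit read from the data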;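 note: 0% = tunicamycin plus vehicle and 100% = wells without tunicamycin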
UPR CHOP act – activators of apoptotic CHOP UPR arm, primary screen, cell-based, CHO-CHOP luciferase reporter, luminescence, uHTS; UPR activation; percent of tunicamycin response over DMSO baseline; activation, % at 10 µM; actives 0.34% (n = 330,000); AID 449763, 2010;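 active = at 10 µM dose, activation of 40% or more, normalized to positive control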;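 note: 100% = tunicamycin at 10 µg/mL and 0% = DMSO alone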
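Assay system: CHO-CHOP cells, stable luciferase reporter of PERK-eIF2a-CHOP signalling / Buffer or medium: F12 plus 10% serum / Compound dosing: one dose, 10 µM in 0.5% DMSO / Times: 6 h compound treatment, 37 °C / Technique: luciferase luminescence / Read-out: % reporter activation, DMSO baseline versus tunicamycin full activation / Benchmarks: tunicamycin and DMSO controls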
UPR CHOP confirm – activators of apoptotic CHOP UPR arm, confirmation, cell-based, CHO-CHOP luciferase reporter, single concentration. shares compounds with UPR CHOP act. CHO-CHOP cells, CHOP-luciferase reporter luminescence; percent of tunicamycin response, DMSO as zero. activation, % at 10 µM. actives 64% (n = 1,000); in the data active = activation above about 33%;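 note: 0% = DMSO wells and 100% = tunicamycin 10 µg/mL wells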
* = called active by the depositor; / = no result shown.

SMILES | XBP1 UPR activ | Cardio protect | hiPSC survival | CHOP inh | UPR CHOP act | UPR CHOP confirm
O=C(CCc1ccc(O)c(O)c1)N/N=C/c1ccc2c(c1)OCO2 | 34* | 87* | 0 | / | 49* | 9
COC(=O)c1c(NC(=O)C(Cl)Cl)sc2c1C(C(=O)OC)CC2 (stereo not given) | 18 | -6 | -1 | 80* | 45* | 30
COc1ccc(C2C3=C(CC(C)(C)CC3=O)Oc3ncn(Cc4ccco4)c(=N)c32)cc1 (stereo not given) | 0 | 10 | -1 | 38 | 44* | 0
O=C(Nc1c(-c2ccc3c(c2)OCO3)[nH][nH]c1=O)c1cnccn1 | / | -1 | -1 | / | / | /
COc1cc(/C=N/NC(=O)CCNC(=O)c2ccccc2Cl)ccc1O | -2 | -1 | -2 | 5 | 1 | /
Cc1cc(C(=O)CCl)c(C)n1Cc1ccco1 | -1 | -18 | 0 | -143 | 99* | 236*
CC(C1SC(=S)NC1=O)C1SC(=S)NC1=O (stereo not given) | / | 0 | 3 | / | / | /
Cc1cc(=O)[nH]c2cc(O)ccc12 | -1 | -1 | -1 | 26 | -2 | /
COc1ccc(/C=C/C(=O)c2ccc([N+](=O)[O-])o2)cc1 | -6 | -1 | -4 | / | 89* | 99*
CC(C)N=c1scc(-c2cccs2)n1/N=C/c1ccc(O)c(O)c1O | 37* | 50* | -2 | 106* | 212* | 150*
Cc1ccc(C(C[N+](=O)[O-])Sc2ccc(N)cc2)cc1 (stereo not given) | -4 | -13 | -1 | -9 | 117* | -6
CCNC(=O)C1(C)CCCN(CCOc2ccc(Cl)cc2)C1 (stereo not given) | / | 8 | 1 | / | / | /
COc1ccc(CNC(=S)Nc2cccc(F)c2)cc1 | -6 | -10 | 0 | / | 2 | /
CC1=CC2=NC(=O)CC(C)(C(=O)N(CC(=O)NC3CCCC3)Cc3ccccc3)N2C=C1 (stereo not given) | -3 | -2 | 0 | / | 2 | /
CCOC(=O)CC[C@H](NC(=O)Cn1cnc2c(NCc3ccccc3)ncnc21)C(=O)OCC | 3 | 7 | 4 | / | 1 | /
O=C(O)c1cnc2ccc(Cl)cc2n1 | / | 2 | -2 | / | / | /
Cc1cc(C)nc(-n2nc(C)cc2Nc2ccccc2)n1 | 17 | 10 | 3 | -37 | 59* | 5
CN(c1ccc(O)cc1)c1nc(-c2cccs2)cs1 | 3 | -25 | -1 | 60 | 48* | 6
CCCN1C/C(=C/c2ccc3c(c2)OCO3)C(=O)/C(=C/c2ccc3c(c2)OCO3)C1 | 6 | 9 | -2 | 97* | 55* | 115*
COc1ccc(CCNC(=O)c2coc(=O)c(Br)c2)cc1 | -1 | / | / | / | 116* | 56*
CNC[C@@H](Cc1ccccc1)NC[C@@H](CC1CCCCC1)NCCCc1ccccc1 | 2 | -23 | -6 | / | 74* | 34*
Cc1cc(C(C)(C)C)cc(S(=O)(=O)Nc2ccc(O)c(C(=O)O)c2)c1C | -2 | 6 | 4 | 21 | 0 | /
Cn1cnc2ncnn2c1=S | / | 2 | -1 | / | / | /
Cc1[nH]c2ccccc2c1/C=N/Nc1nc2ccccc2[nH]1 | 5 | -18 | 0 | -222 | 87* | 3
CCc1nnc(NC(=O)c2nc(S(=O)(=O)Cc3ccc(C)cc3)ncc2Cl)s1 | -7 | -16 | 0 | / | 51* | 38*
SMILES | XBP1 UPR activ | Cardio protect | hiPSC survival | CHOP inh | UPR CHOP act | UPR CHOP confirm
NC(CSC(c1ccccc1)(c1ccccc1)c1ccc2c(c1)OCO2)C(=O)O (stereo not given) | / | -6 | 1 | / | / | /
CC(=O)NS(=O)(=O)c1ccc(NC(=O)CSc2ccc(Cl)cc2)cc1 | 0 | / | / | 1 | -1 | /
Cc1ccc(S(=O)(=O)Nc2cccc3cccnc23)cc1 | -5 | 24 | -2 | -167 | 621* | 326*
COC(=O)Oc1ccc(/C=C/C(=O)OC(C)C)cc1OC(=O)OC | 14 | 54* | -2 | 1 | 131* | 61*
COc1ccc(C(=O)/C=C2/C(=O)Nc3ccccc32)c(OC)c1 | 5 | -4 | -1 | / | 109* | 114*
Oc1ccc(/C=N/N2CCCCC2)cc1O | 5 | 69* | 3 | / | 179* | 38*
Cc1ccc2sc(NC(=O)c3cccc(N4C(=O)CCC4=O)c3)nc2c1C | 6 | 8 | 0 | / | 4 | /
CC(NS(=O)(=O)c1ccc(F)cc1)C(c1cccs1)N1CCOCC1 (stereo not given) | -1 | -14 | 2 | 11 | 0 | /
CNC[C@@H](CC1CCCCC1)NC[C@H](CC(C)C)NCCc1cccc(C(F)(F)F)c1 | -5 | -34 | -3 | / | 83* | 33*
C/C(CC1CC2=C(CC1(C)C)C(C)(C)CCC2)=N\NC(N)=S (stereo not given) | 25 | -17 | -2 | -62 | 57* | 27
COc1ccccc1NC(=O)N(C)C[C@@H]1OCc2cnnn2CCCC(=O)N([C@@H](C)CO)C[C@@H]1C | / | 11 | -2 | / | / | /
Cc1ccc(NC(=O)CN2C(=O)NC(C)(C3CC3)C2=O)c(C)c1 (stereo not given) | -2 | -4 | 0 | / | 70* | -1
CC(C)=CCC/C(C)=C/C=N/NC(=O)c1ccc([N+](=O)[O-])cc1 | -3 | 20 | 0 | 50 | 5 | /
COc1cccc(C(C)(O)c2nc(-c3ccc4c(c3)OCO4)cs2)c1 (stereo not given) | / | -8 | 1 | / | / | /
Cc1ccnc(Nc2nc(-c3ccc(O)c(O)c3)cs2)c1 | 0 | 60* | -1 | / | 76* | 181*
CCc1cc2c(=O)[nH]c(-c3ccccn3)nc2s1 | 11 | 7 | -2 | 47 | 290* | 247*
CCCCOCCCNS(=O)(=O)c1ccccc1 | 3 | -5 | 2 | 4 | 0 | /
O=C(CCN1C(=O)C2C3C=CC(C4CC34)C2C1=O)Oc1cccc2cccnc12 (stereo not given) | 10 | 6 | 5 | 48 | 72* | 60*
C=CCn1c(Cn2c(-c3cnccn3)nc3ccccc32)nc2ccccc21 | / | / | -1 | / | / | /
CC1(C(=O)NS(=O)(=O)c2ccc(Cl)cc2)CCN1C(=O)CC1CC1 (stereo not given) | / | 11 | 4 | / | / | /
COc1ccccc1OCCN1CSC(=S)N(C)C1 | -3 | -9 | -2 | 29 | 82* | 28
CS(=O)(=O)N1CCN(c2ccccc2NC(=O)c2cccs2)CC1 | 2 | 20 | -2 | 4 | -2 | /

Bioassay records: PubChem, several laboratories
